Reference: ChEMBL document CHEMBL1255240, “The mitochondrion is a site of trypanocidal action of the aromatic diamidine DB75 in bloodstream forms of Trypanosoma brucei” (Antimicrob Agents Chemother, 2008)
pIC50: −log10 of the molar value. Active and inactive are the calls of the source. The rule behind the calls is not given here.

Experiments:
[1] = tested on: Trypanosoma brucei brucei; assay: Antimicrobial activity against Trypanosoma brucei brucei 427 bloodstream form assessed as reduction in mitochondrial membrane potential at 10 uM after 5 mins using rhodamine 123 exclusion test relative to control; assay type: functional; parameters: scale not given: the % may be the effect or the level left
Method in brief: (§1)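 Rat-derived bloodstream cells washed in Tes buffer pH 7.5 (10 mM glucose, 1.0% fatty acid-free BSA) at room temperature. Cells at 10^7/ml pretreated with compound for the stated time, then 250 nM Rh123 for 2 min. Diluted 1:10 and flow cytometry (excitation 507, emission 529 nm) on 20,000 cells. % decrease in mean fluorescence versus untreated cells; at least three independent experiments.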

[2] = tested on: Trypanosoma brucei brucei; assay: Antimicrobial activity against Trypanosoma brucei brucei 427 bloodstream form assessed as reduction in mitochondrial membrane potential at 10 uM after 1 min using rhodamine 123 exclusion test; assay type: functional; parameters: scale not given: the % may be the effect or the level left; method in brief: as §1
[3] = tested on: Trypanosoma brucei brucei; assay: Antimicrobial activity against Trypanosoma brucei brucei 427 bloodstream form assessed as inhibition of mitochondrial ATPase activity at 50 uM after 10 mins; assay type: functional
Method in brief: (§2)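 Bloodstream-form mitochondrial fraction, 100 μg protein, in 20 mM Tris-HCl pH 7.4 with 15 mM KH2PO4, 0.6 M sorbitol, 10 mM MgSO4 and 2.5 mg/ml fatty acid-free BSA. Pre-incubated 10 min on ice with compound (final 10, 50 or 100 μM; oligomycin 50 μM pretreatment where combined), then 0.20 mM ATP for 30 min at 30°C. Perchloric acid quench; remaining ATP by luciferase against a standard curve, blank subtracted. Activity relative to untreated control (100%). Duplicates; three independent experiments.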

[4] = tested on: Trypanosoma brucei brucei; assay: Antimicrobial activity against Trypanosoma brucei brucei 427 bloodstream form assessed as inhibition of glucose-dependent cellular respiration; assay type: functional, organism-based
Method in brief: (§3)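 Bloodstream trypanosomes from infected rat blood, DE52-purified, washed once in mannitol-based buffer pH 7.4 (220 mM mannitol, 25 mM HEPES, 2 mM EGTA, 5 mM MgSO4) with 20 mM glucose. O2 uptake of 2.0 × 10^6 cells/ml recorded with an oxygen electrode at 37°C. % inhibition from the rates just before vs after compound addition. Two independent experiments.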

[5] = tested on: Trypanosoma brucei brucei; assay: Antimicrobial activity against Trypanosoma brucei brucei 427 bloodstream form assessed as inhibition of glucose-dependent cellular respiration at 300 uM; assay type: functional, organism-based; method in brief: as §3
[6] = tested on: Trypanosoma brucei brucei; assay: Inhibition of respiration in Trypanosoma brucei brucei 427 bloodstream form mitochondria using glycerol-3-phosphate as substrate at 600 uM; assay type: functional
Method in brief: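 Mitochondrial fraction from rat-derived bloodstream cells, prepared by glass-bead lysis and differential centrifugation (12,000 × g pellet) at 0–4°C. Suspended to 0.8 mg/ml in glucose-free mannitol buffer pH 7.4 with 20 mM L-α-glycerol phosphate as substrate. O2 uptake by oxygen electrode at 37°C; compound added after a stable reading (about 2 min) and recording continued several minutes.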

[7] = tested on: Trypanosoma brucei brucei; assay: Antimicrobial activity against Trypanosoma brucei brucei 427 bloodstream form assessed as reduction in mitochondrial membrane potential at 1 uM after 1 min using rhodamine 123 exclusion test; assay type: functional, organism-based; method in brief: as §1
[8] = tested on: Trypanosoma brucei brucei; assay: Antimicrobial activity against Trypanosoma brucei brucei 427 bloodstream form assessed as inhibition of mitochondrial ATPase activity 10 uM after 10 mins; assay type: functional; parameters: scale not given: the % may be the effect or the level left; method in brief: as §2
[9] = tested on: Trypanosoma brucei brucei; assay: Antimicrobial activity against Trypanosoma brucei brucei 427 bloodstream form assessed as inhibition of mitochondrial ATPase activity at 100 uM after 10 mins; assay type: functional; parameters: scale not given: the % may be the effect or the level left; method in brief: as §2
[10] = tested on: Trypanosoma brucei brucei; assay: Antimicrobial activity against Trypanosoma brucei brucei 427 bloodstream form assessed as inhibition of mitochondrial ATPase activity pretreated with oligomycin for 10 mins; assay type: functional; method in brief: as §2
[11] = Drug uptake in Trypanosoma brucei brucei 427 bloodstream form nucleus at 1 uM after 5 mins by fluorescence microscopy; assay type: ADME
Method in brief: (§4)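 Cells (about 10^6) incubated with 1.0 μM compound in cBMEM (MEM-based, 10% heat-inactivated FBS) at 37°C, 5% CO2. Aliquots taken at set times, pelleted, and dried films examined by UV fluorescence microscopy. Intrinsic blue fluorescence (excitation 365, emission 465 nm) scored in nucleus and kinetoplast.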

[12] = Drug uptake in Trypanosoma brucei brucei 427 bloodstream form kinetoplast at 1 uM after 5 mins by fluorescence microscopy; assay type: ADME; method in brief: as §4
[13] = Drug uptake in Trypanosoma brucei brucei 427 bloodstream form mitochondria at 100 uM after 5 mins by fluorescence microscopy; assay type: ADME
Method in brief: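 Living cells (10^6/ml) loaded with 25 nM MitoTracker Red CMXRos for 30 min at 37°C, washed, then given 100 μM compound for 5 min. Immobilised in 1.5% agarose (3.0% mixed 1:1) on a cold slide. Viewed with a DAPI-FITC-Texas Red triple filter; pink overlap taken as mitochondrial colocalisation.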

[14] = tested on: Trypanosoma brucei brucei; assay: Antimicrobial activity against Trypanosoma brucei brucei 427 bloodstream form assessed as reduction in mitochondrial membrane potential at 10 uM using rhodamine 123 exclusion test; assay type: functional, organism-based; method in brief: as §1
[15] = tested on: Trypanosoma brucei brucei; assay: Antimicrobial activity against Trypanosoma brucei brucei 427 bloodstream form assessed as reduction in mitochondrial membrane potential at 10 uM after 10 mins using rhodamine 123 exclusion test relative to control; assay type: functional; parameters: scale not given: the % may be the effect or the level left; method in brief: as §1
[16] = tested on: Trypanosoma brucei brucei; assay: Antimicrobial activity against Trypanosoma brucei brucei 427 bloodstream form assessed as reduction in mitochondrial membrane potential at 4 uM after 10 mins using rhodamine 123 exclusion test relative to control; assay type: functional; parameters: scale not given: the % may be the effect or the level left; method in brief: as §1
[17] = tested on: Trypanosoma brucei brucei; assay: Antimicrobial activity against Trypanosoma brucei brucei 427 bloodstream form assessed as reduction in mitochondrial membrane potential at 4 uM after 1 min using rhodamine 123 exclusion test; assay type: functional; parameters: scale not given: the % may be the effect or the level left; method in brief: as §1
[18] = tested on: Trypanosoma brucei brucei; assay: Inhibition of respiration in Trypanosoma brucei brucei 427 bloodstream form mitochondria using glycerol-3-phosphate as substrate at 2 mM; assay type: functional
Method in brief: (§5)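 Bloodstream trypanosomes were taken from infected rat blood and purified on DE52. They were lysed with glass beads, and a mitochondrial fraction was isolated by differential centrifugation at 0–4°C. Mitochondria at 0.8 mg/ml were held in mannitol/HEPES/EGTA/MgSO4 buffer, pH 7.4, without glucose, with 20 mM L-α-glycerol phosphate as substrate. Compound was added after a stable reading (about 2 min), and O2 consumption was recorded by oxygen electrode at 37°C.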

[19] = tested on: Trypanosoma brucei brucei; assay: Inhibition of respiration in Trypanosoma brucei brucei 427 bloodstream form mitochondria using glycerol-3-phosphate as substrate at 10 uM; assay type: functional; method in brief: as §5

## N#CC(C#N)=NNc1cccc(Cl)c1 [CARBONYL CYANIDE M-CHLOROPHENYLHYDRAZONE]
[1]
  Activity: 51%
[2]
  Activity: 36%
[3]
  Activity: inactive

## N=C(N)c1ccc(-c2ccc(-c3ccc(C(=N)N)cc3)o2)cc1 [FURAMIDINE]
[4]
  pIC50: 4.70
[5]
  Activity: Active
[6]
  inhibition: inactive
[7]
  Activity: Active
[2]
  Activity: 57%
[3]
  Activity: 47%
[8]
  Activity: 20%
[9]
  Activity: 47%
[10]
  Activity: Active
[11]
  Drug uptake: Active
[12]
  Drug uptake: Active
[13]
  Drug uptake: Active

## CCCCCC[C@H]1C(=O)O[C@H](C)[C@H](NC(=O)c2cccc(NC=O)c2O)C(=O)O[C@@H](C)[C@@H]1OC(=O)CC(C)C
[14]
  Activity: inactive

## CC(C)[C@@H]1NC(=O)[C@H](C)OC(=O)[C@@H](C(C)C)NC(=O)[C@@H](C(C)C)OC(=O)[C@H](C(C)C)NC(=O)[C@H](C)OC(=O)[C@@H](C(C)C)NC(=O)[C@@H](C(C)C)OC(=O)[C@H](C(C)C)NC(=O)[C@H](C)OC(=O)[C@@H](C(C)C)NC(=O)[C@@H](C(C)C)OC1=O [VALINOMYCIN]
[15]
  Activity: 70%

## CC[C@H]1/C=C/C=C/C[C@@H](C)[C@H](O)[C@@](C)(O)C(=O)[C@@H](C)[C@H](O)[C@@H](C)C(=O)[C@@H](C)[C@H](O)[C@@H](C)/C=C/C(=O)O[C@@H]2[C@H](C)[C@H](CC1)O[C@]1(CC[C@H](C)[C@H](C[C@@H](C)O)O1)[C@H]2C [OLIGOMYCIN]
[16]
  Activity: 50%
[17]
  Activity: 23%
[3]
  Activity: 30%

## O=C(NO)c1ccccc1O
[18]
  inhibition: Active
[19]
  inhibition: Active
